This is an account of results in ChEMBL document CHEMBL5260824, “9-Deazapurines as Broad-Spectrum Inhibitors of the ABC Transport Proteins P-Glycoprotein, Multidrug Resistance-Associated Protein 1, and Breast Cancer Resistance Protein” (J Med Chem, 2017).

The target of data set [1] is T1, Broad substrate specificity ATP-binding cassette transporter ABCG2 (Homo sapiens, UniProt Q9UNQ0).
T1 sequence (Q9UNQ0 whole entry): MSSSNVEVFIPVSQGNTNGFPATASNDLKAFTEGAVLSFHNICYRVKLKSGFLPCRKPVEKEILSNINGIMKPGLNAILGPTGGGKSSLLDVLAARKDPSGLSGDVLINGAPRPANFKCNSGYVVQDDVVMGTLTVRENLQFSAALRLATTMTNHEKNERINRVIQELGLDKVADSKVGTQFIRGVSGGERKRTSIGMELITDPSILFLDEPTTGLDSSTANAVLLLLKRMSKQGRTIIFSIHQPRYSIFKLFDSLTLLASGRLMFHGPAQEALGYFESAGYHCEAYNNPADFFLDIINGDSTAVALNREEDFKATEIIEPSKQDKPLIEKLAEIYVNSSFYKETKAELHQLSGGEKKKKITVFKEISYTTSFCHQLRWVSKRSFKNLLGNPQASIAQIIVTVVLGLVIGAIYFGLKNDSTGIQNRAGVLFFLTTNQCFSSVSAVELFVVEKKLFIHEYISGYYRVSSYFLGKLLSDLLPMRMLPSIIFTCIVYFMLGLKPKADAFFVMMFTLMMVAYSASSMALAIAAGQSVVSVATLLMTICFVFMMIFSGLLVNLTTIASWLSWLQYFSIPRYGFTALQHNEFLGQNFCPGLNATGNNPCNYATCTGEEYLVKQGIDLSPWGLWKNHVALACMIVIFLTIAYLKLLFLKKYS
In words: Inhibition of BCRP (unknown origin) expressed in MDCK cells assessed as increase in Hoechst 33342 accumulation incubated for 30 mins by Hoechst 33342 dye based fluorescence assay. In kind it is cell-based.

Data set [2] concerns the target T2, ATP-dependent translocase ABCB1 (Homo sapiens, UniProt P08183). In words: Inhibition of P-gp (unknown origin).
Data set [3] addresses T3, Multidrug resistance-associated protein 1 (Homo sapiens, UniProt P33527). Put plainly: Inhibition of human MRP1 expressed in human MDR cells measured for 2 hrs. In kind it is cell-based.
For data set [4], the target named is T2, ATP-dependent translocase ABCB1. Put plainly: Inhibition of P-gp (unknown origin) incubated for 30 mins by calcein AM analysis. The procedure, abridged: (§1)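 A2780/ADR cells (doxorubicin-selected, P-gp overexpressing), about 30,000 per well in Krebs-HEPES buffer pH 7.4, incubated 30 min at 37 °C with compound (100 nM–100 µM added solutions). Calcein AM (3.125 µM solution added) then fluorescence read every 60 s at 37 °C, ex 485/em 520 nm; slope over minutes 5–30 plotted vs log concentration. Cyclosporine A 10 µM = 100% inhibition, buffer = 0%.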

In data set [5] the target is T3, Multidrug resistance-associated protein 1. Put plainly: Inhibition of MRP1 in human NCI-H69AR cells incubated for 180 mins in presence of daunorubicin by flow cytometry analysis. Format: cell-based. The procedure, abridged: (§2)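 H69AR cells (doxorubicin-selected small cell lung cancer, RPMI-1640/20% FBS), about 60,000 per well, preincubated 15 min with compound (100 nM–100 µM added solutions, in unsupplemented medium), then daunorubicin (30 µM solution added); steady state after 180 min, 37 °C, 5% CO2. Cells resuspended; flow cytometry, 488 nm excitation, FL3 (≥670 nm). Reference inhibitor 75 at 10 µM = 100%; Imax relative to it.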

The target of data set [6] is T1, Broad substrate specificity ATP-binding cassette transporter ABCG2. Put plainly: Inhibition of BCRP (unknown origin) expressed in dog MDCK-II cells using pheophorbide A as substrate preincubated for 20 mins followed by substrate addition and measured after 120 mins by flow cytometry analysis. Format: cell-based. In a few lines:
(§3)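 MDCK II cells transfected with human wild-type BCRP cDNA C-terminally fused to GFP, grown in DMEM/10% FBS. About 45,000 cells per well preincubated 20 min at 37 °C, 5% CO2 with compound (100 nM–100 µM added solutions), then pheophorbide A (5 µM solution added) for 120 min to steady state. Resuspended; flow cytometry, 488 nm excitation, FL3 (≥670 nm); GFP in FL1. Reference inhibitor 24 at 10 µM = 100%.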

Data set [7] deals with T4, P-gp (ABCB1) (Homo sapiens, UniProt P08183). Put plainly: Inhibition of P-gp (unknown origin) at 10 uM incubated for 30 mins by calcein AM analysis relative to control. Particulars: probe calcein AM. In a few lines: as §1
T4 sequence (P08183 whole entry): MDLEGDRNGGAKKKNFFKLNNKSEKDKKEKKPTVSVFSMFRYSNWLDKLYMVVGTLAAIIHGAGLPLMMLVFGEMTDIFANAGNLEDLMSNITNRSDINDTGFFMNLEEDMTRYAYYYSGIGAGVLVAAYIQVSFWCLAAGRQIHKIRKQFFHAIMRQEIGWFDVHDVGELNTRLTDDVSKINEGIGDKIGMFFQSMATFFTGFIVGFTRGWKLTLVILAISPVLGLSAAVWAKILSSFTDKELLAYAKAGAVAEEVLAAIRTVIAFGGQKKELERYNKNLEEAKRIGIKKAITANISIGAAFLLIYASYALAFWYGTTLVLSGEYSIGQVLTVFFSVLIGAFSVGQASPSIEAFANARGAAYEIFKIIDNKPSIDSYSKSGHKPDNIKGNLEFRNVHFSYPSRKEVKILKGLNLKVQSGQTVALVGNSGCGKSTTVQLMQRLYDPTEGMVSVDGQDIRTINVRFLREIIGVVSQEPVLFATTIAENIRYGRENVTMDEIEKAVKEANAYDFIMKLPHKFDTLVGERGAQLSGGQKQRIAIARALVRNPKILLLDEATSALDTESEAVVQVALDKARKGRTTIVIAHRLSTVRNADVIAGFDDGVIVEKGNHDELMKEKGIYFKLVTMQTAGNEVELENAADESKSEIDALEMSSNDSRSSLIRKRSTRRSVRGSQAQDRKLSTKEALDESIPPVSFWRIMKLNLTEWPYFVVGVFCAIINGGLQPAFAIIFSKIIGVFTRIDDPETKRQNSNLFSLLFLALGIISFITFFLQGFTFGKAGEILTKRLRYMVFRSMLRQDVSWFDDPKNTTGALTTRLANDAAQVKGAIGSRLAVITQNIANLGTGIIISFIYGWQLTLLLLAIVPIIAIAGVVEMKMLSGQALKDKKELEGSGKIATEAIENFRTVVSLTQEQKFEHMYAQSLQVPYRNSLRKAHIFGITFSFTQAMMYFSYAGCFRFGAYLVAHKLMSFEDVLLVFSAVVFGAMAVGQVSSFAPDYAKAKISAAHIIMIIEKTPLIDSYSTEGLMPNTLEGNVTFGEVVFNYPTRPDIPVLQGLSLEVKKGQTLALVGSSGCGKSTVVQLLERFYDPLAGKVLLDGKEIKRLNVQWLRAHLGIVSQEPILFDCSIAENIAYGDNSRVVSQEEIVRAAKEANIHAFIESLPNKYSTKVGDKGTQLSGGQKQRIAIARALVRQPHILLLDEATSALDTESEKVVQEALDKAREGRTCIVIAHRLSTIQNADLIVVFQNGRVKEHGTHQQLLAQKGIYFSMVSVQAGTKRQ
The target in data set [8] is T5, MRP1 (Homo sapiens, UniProt P33527). Put plainly: Inhibition of MRP1 in human NCI-H69AR cells at 10 uM incubated for 180 mins in presence of daunorubicin by flow cytometry analysis relative to control. Format: cell-based. Particulars: probe daunorubicin. The procedure, abridged:
as §2

In data set [9] the target is T6, BCRP (ABCG2) (Homo sapiens, UniProt Q9UNQ0).
T6 sequence (Q9UNQ0 whole entry): T1 sequence (Q9UNQ0 whole entry)
In words: Inhibition of BCRP (unknown origin) expressed in dog MDCK-II cells at 10 uM using pheophorbide A as substrate preincubated for 20 mins followed by substrate addition and measured after 120 mins by flow cytometry analysis relative to control. In kind it is cell-based. Particulars: probe pheophorbide A. The procedure, abridged: as §3

Data set [10] addresses T5, MRP1. In words: Inhibition of MRP1 in human NCI-H69AR cells assessed as maximum inhibition at 10 uM incubated for 180 mins in presence of daunorubicin by flow cytometry analysis relative to control. Format: cell-based. Particulars: probe daunorubicin. In a few lines: as §2
In data set [11] the target is T4, P-gp (ABCB1). Put plainly: Inhibition of P-gp (unknown origin) expressed in dog MDCK-MDR1cells assessed as maximum inhibition by calcein AM accumulation assay relative to control. In kind it is cell-based. The conditions noted are these: MDCK-MDR1 cells, probe calcein AM, read-out: Imax.
For data set [12], the target named is T5, MRP1. Put plainly: Inhibition of MRP1 in human NCI-H69AR cells assessed as maximum inhibition incubated for 180 mins in presence of daunorubicin by flow cytometry analysis relative to control. Format: cell-based. The conditions noted are these: probe daunorubicin, read-out: Imax. In a few lines:
as §2

For data set [13], the target named is T6, BCRP (ABCG2). In words: Inhibition of BCRP (unknown origin) expressed in dog MDCK-II cells assessed as maximum inhibition using pheophorbide A as substrate preincubated for 20 mins followed by substrate addition and measured after 120 mins by flow cytometry analysis relative to control. In kind it is cell-based. The conditions noted are these: probe pheophorbide A, time 140 min, read-out: Imax. The procedure, abridged: as §3

The target in data set [14] is T1, Broad substrate specificity ATP-binding cassette transporter ABCG2. Put plainly: Inhibition of BCRP (unknown origin) expressed in MDCK cells assessed as increase in Hoechst 33342 accumulation incubated for 60 mins by Hoechst 33342 dye based fluorescence assay. In kind it is cell-based.
Data set [15] is described as follows: Inhibition of cell growth in SN-38 resistant dog MDCK-II-BCRP cells expressing BCRP measured for 72 hrs by MTT assay. In kind it is functional. Particulars: Canis lupus familiaris. The procedure, abridged:
(§4)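 Reversal assay: resistant lines (A2780/ADR, H69AR, MDCK II BCRP) and parental lines seeded as for MTT assay with modulator solutions of 1, 10 and 100 µM added (final 0.1, 1, 10 µM) and daunorubicin (P-gp, MRP1) or SN-38 (BCRP) at final 10 nM–10 µM. 72 h, MTT read-out; GI50 by variable-slope fit. Resistance factor = resistant/sensitive GI50; potentiation factor = GI50 without/with modulator.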

Data set [16] in a line: Inhibition of SN-38 sensitive dog MDCK-II-BCRP cells expressing BCRP measured for 72 hrs by MTT assay. Format: functional. The conditions noted are these: Canis lupus familiaris.
The next data set concerns H69AR. Put plainly: Inhibition of cell growth in Daunorubicin resistant human NCI-H69AR cells expressing MRP1 measured for 72 hrs by MTT assay. Format: functional. In a few lines: as §4
Data set [17] in a line: Inhibition of cell growth in Daunorubicin resistant human A2780 ADR cells expressing P-gp measured for 72 hrs by MTT assay. Format: functional. In a few lines: as §4
Data set [18] can be described thus: Inhibition of daunorubicin sensitive human A2780 ADR cells expressing P-gp measured for 72 hrs by MTT assay. Format: functional. In a few lines: as §4
Data set [19] in a line: Inhibition of daunorubicin sensitive human NCI-H69AR cells expressing MRP1 measured for 72 hrs by MTT assay. Format: functional. The procedure, abridged: as §4
The nature of data set [20]: Resistance factor, ratio of GI50 for inhibition of cell growth in daunorubicin resistant human NCI-H69AR cells expressing MRP1 to GI50 for inhibition of daunorubicin sensitive human NCI-H69 cells.
The nature of data set [21]: Resistance factor, ratio of GI50 for inhibition of cell growth in daunorubicin resistant human A2780 ADR cells expressing P-gp measured for 72 hrs by MTT assay to GI50 for inhibition of daunorubicin sensitive human A2780 cells measured for 72 hrs by MTT assay.

Molecules are shown by their SMILES. pIC50: −log10 of the molar value.

T2 sequence (P08183 whole entry): as above
T5 sequence (P33527 whole entry): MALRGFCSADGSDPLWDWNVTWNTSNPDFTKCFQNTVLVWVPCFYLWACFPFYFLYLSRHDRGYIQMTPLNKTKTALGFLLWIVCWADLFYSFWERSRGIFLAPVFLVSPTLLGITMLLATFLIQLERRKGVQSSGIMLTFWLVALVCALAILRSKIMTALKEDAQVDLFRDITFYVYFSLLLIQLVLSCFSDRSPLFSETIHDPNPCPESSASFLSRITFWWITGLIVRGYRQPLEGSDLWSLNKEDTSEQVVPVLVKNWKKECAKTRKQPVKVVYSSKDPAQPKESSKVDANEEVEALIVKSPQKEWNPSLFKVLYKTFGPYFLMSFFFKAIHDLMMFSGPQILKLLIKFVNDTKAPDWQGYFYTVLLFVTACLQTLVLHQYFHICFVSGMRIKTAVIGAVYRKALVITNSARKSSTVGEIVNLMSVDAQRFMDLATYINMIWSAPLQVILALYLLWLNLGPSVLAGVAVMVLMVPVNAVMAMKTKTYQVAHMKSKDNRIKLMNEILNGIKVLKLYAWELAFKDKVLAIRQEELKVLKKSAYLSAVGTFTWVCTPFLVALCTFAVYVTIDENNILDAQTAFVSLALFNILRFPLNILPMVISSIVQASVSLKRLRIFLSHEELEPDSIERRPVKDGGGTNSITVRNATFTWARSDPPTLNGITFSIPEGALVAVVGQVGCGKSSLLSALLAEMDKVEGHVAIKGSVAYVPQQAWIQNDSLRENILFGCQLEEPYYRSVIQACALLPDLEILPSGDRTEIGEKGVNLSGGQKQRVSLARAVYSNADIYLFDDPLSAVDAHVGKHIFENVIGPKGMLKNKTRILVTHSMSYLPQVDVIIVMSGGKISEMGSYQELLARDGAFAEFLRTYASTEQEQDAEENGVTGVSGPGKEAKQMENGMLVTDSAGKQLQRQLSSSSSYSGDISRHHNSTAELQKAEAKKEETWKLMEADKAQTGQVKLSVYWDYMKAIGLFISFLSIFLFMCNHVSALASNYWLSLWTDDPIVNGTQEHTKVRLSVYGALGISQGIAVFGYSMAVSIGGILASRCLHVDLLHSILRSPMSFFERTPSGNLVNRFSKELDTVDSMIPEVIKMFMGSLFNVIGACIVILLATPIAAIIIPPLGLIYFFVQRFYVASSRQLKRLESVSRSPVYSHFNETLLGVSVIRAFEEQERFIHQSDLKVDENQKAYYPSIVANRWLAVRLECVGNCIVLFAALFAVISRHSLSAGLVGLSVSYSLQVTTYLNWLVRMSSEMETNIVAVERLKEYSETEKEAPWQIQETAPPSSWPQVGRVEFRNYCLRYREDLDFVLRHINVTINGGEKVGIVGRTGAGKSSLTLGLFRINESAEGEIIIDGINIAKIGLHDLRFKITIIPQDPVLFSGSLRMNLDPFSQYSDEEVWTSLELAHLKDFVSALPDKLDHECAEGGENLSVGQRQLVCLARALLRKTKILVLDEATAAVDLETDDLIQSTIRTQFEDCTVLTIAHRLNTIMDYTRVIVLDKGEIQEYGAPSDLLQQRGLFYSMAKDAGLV
T3 sequence (P33527 whole entry): as above

For the molecule `COc1ccc(Nc2nc(-c3ccccc3)nc3ccccc23)cc1OC`, in [1], the pIC50 was 5.92.
As to `N#Cc1c2n(c3c(N4CCN(CCc5ccc(F)c(F)c5)CC4)nc(-c4ccncc4)nc13)CCCC2`, the pIC50 in [2] was 6.98; in data set [3], 5.88.
Turning to `c1ccc(CCN2CCN(c3ncnc4c3[nH]c3ccccc34)CC2)cc1`, the pIC50 was 5.95 in data set [4], 6.39 in data set [5] and 6.08 in [6]. Besides, the inhibition at 0.5 h, 10 µM on P-gp (ABCB1) [7] was greater than 25%. The inhibition at 3 h, 10 µM on MRP1 [8] is greater than 25%; at MRP1 [10], 60%. Besides, the inhibition at 2 h, 10 µM on BCRP (ABCG2) [9] was greater than 25%. For the same molecule, on P-gp (ABCB1) [11], the Emax is 26%. Also, the Emax at 3 h on MRP1 [12] was 61%. Besides, the Emax at 2 h on BCRP (ABCG2) [13] stood at 28%.
For the molecule `COc1ccc(/C=C/C(=O)c2ccccc2NC(=O)c2cnc3ccccc3c2)cc1OC`, the pIC50 was 6.31 in data set [2] and 6.24 in [14].
As to `CCc1c2c(nc3ccc(O)cc13)-c1cc3c(c(=O)n1C2)COC(=O)[C@]3(O)CC` [7-ETHYL-10-HYDROXYCAMPTOTHECIN], the concentration for 50% growth inhibition (GI50) was 1710 nM in data set [15] and 86 nM in data set [16].
As for `COc1cccc2c1C(=O)c1c(O)c3c(c(O)c1C2=O)C[C@@](O)(C(C)=O)C[C@@H]3O[C@H]1C[C@H](N)[C@H](O)[C@H](C)O1` [DAUNORUBICIN], the GI50 was found to be 3840 nM in the data set with H69AR, 575 nM in data set [17], 10 nM in data set [18] and 361 nM in data set [19]. The values for the RatioGI50 in data set [20] and in data set [21] were 11 and 54, respectively.
